From ChEMBL document CHEMBL4219232, “Discovery of novel serine palmitoyltransferase inhibitors as cancer therapeutic agents” (Bioorg Med Chem, 2018)
In brackets after ≈: the same amount, converted by molar mass.

Tests used:
HCC4006 = assay: Growth inhibition of human HCC4006 cells assessed as inflection point after 5 days by cell-titer-glo luminescent cell viability assay; type: functional
In short: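 HCC4006 cells were grown in RPMI with 10% FBS and penicillin/streptomycin, seeded at 250 cells/well and cultured overnight. Cells were then exposed to compound for 5 days, and the medium was replaced with CellTiter-Glo reagent for a luminescence read. The IP is the concentration at the inflection point of the dose-response curve, n = 2.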

[1] = Oral bioavailability in non-fasted mouse at 1 mg/kg administered as cassette dosing by LC/MS/MS analysis; type: ADME, organism-based; conditions: in vivo
In short: (§1)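 Non-fasted mice received compounds as cassettes, intravenously at 0.1 mg/kg (10 compounds per cassette) or orally at 1 mg/kg (5 compounds per cassette). Blood was collected and centrifuged to plasma. Plasma was deproteinized with acetonitrile and centrifuged before analysis. Parameters are means of n = 3.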

[2] = Clearance in mouse liver microsomes in presence of NADPH; type: ADME, microsome; conditions: read-out: CLH
In short: (§2)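 Metabolic clearance was measured in human or mouse liver microsomes with NADPH, n = 2, in μL/min/mg.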

[3] = Clearance in human liver microsomes in presence of NADPH; type: ADME, microsome; conditions: read-out: CLH; in short: as §2
[4] = Growth inhibition of human PL21 cells after 5 days by cell-titer-glo luminescent cell viability assay; type: functional; conditions: for IC50: Homo sapiens, PL-21, 120 h
[5] = biological target: T1, Serine palmitoyltransferase 2 (Homo sapiens, UniProt O15270); assay: Inhibition of human SPT2 transfected in Freestyle293 cells using L-serine and palmitoyl-CoA as substrate preincubated for 60 mins followed by substrate addition measured after 15 mins by mass spectrometric analysis; type: cell-based
T1 sequence (O15270 whole entry): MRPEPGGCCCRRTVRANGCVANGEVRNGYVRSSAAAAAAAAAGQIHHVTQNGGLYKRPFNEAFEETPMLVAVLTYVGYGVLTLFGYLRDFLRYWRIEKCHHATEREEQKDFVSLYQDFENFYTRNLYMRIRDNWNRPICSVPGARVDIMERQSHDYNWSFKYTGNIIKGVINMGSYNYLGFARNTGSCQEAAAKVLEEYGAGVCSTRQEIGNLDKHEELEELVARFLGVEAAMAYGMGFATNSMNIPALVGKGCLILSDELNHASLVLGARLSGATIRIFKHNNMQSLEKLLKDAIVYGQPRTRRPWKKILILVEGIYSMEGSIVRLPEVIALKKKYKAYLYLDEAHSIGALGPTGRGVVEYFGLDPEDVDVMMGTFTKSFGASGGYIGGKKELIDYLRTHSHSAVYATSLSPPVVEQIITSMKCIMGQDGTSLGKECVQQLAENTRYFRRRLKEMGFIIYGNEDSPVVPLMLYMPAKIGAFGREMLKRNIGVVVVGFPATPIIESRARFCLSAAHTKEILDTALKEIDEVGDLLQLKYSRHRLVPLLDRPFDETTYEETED

[6] = Inhibition of SPT in human HCC4006 cells assessed as reduction in ceramide content after 24 hrs in presence of C16-ceramide-d31/C14-phosphatidylcholine-d72 by LC/MS analysis; conditions: HCC4006, 24 h
[7] = Total clearance in non-fasted mouse at 0.1 mg/kg, iv administered as cassette dosing by LC/MS/MS analysis; type: ADME, organism-based; conditions: in vivo; in short: as §1
Mus musculus [8] = assay: In vivo inhibition of SPT in tumors of human HCC1806 cells xenografted in mouse assessed as reduction in 3-KDS levels at 10 mg/kg, po measured after 8 hrs post dose by LC/MS analysis relative to control; type: functional
In short: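 HCC1806 breast cancer xenograft mice were dosed orally at 10 mg/kg. Tumor 3-KDS was quantified by LC/MS 8 h after dosing and compared with vehicle. Data are mean ± SD, n = 5, analysed by Dunnett's test.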

[9] = Tmax in non-fasted mouse at 1 mg/kg, po administered as cassette dosing by LC/MS/MS analysis; type: ADME, organism-based; conditions: in vivo; in short: as §1
[10] = Volume of distribution at steady state in non-fasted mouse at 0.1 mg/kg, iv administered as cassette dosing by LC/MS/MS analysis; type: ADME, organism-based; conditions: in vivo, read-out: Vdss; in short: as §1
[11] = Thermodynamic solubility in Japanese pharmacopoeia disintegration test solution 2 at 6.8; type: physicochemical; conditions: Japanese pharmacopoeia disintegration test solution 2, pH 6.8; read-out: Therm_solubility
In short: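 Thermodynamic solubility was measured in Japanese Pharmacopoeia disintegration test solution 2 at pH 6.8.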

[12] = AUC in non-fasted mouse at 1 mg/kg, po administered as cassette dosing by LC/MS/MS analysis; type: ADME, organism-based; conditions: in vivo; in short: as §1
[13] = Cmax in non-fasted mouse at 1 mg/kg, po administered as cassette dosing by LC/MS/MS analysis; type: ADME, organism-based; set-up: dose 1 mg/kg, route oral; conditions: in vivo; in short: as §1
[14] = MRT in non-fasted mouse at 1 mg/kg, po administered as cassette dosing by LC/MS/MS analysis; type: ADME, organism-based; conditions: in vivo; in short: as §1
[15] = Permeability of the compound from apical to basolateral side at pH 7.8 by PAMPA
Mus musculus [16] = assay: Toxicity in mouse xenografted with human PL21 cells assessed as body weight loss at 10 to 30 mg/kg, po administered every other day for 2 weeks; type: organism-based; conditions: in vivo, 336 h
In short: (§3)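 PL-21 xenograft mice, n = 6 per group. Compound was suspended in 0.5% aqueous methylcellulose and given orally every other day for two weeks at 10 or 30 mg/kg. Tumor volume and body weight were followed. T/C is the median tumor weight of the treated group divided by that of the control group.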

[17] = Antitumor activity against human PL21 cells xenografted in mouse at 30 mg/kg, po administered every other day for 2 weeks relative to control; type: functional; in short: as §3
[18] = Antitumor activity against human PL21 cells xenografted in mouse at 10 mg/kg, po administered every other day for 2 weeks relative to control; type: functional; in short: as §3

With `COc1ccc(C(=O)N2CCC(NC(=O)c3ccccc3Cl)C(c3ccccc3)C2)cc1OC` (mixture of isomers) the IP (HCC4006) was 41 nM.

Compound `COc1ccc(C(=O)N2CC[C@@H](NC(=O)c3ccccc3Cl)[C@H](c3ccccc3)C2)cc1OC` has an IP (HCC4006) of 570 nM.

In the case of `COc1ccc(C(=O)N2CCC(NC(=O)c3ccccc3Cl)c3c2cnn3C)cc1OC` (racemic), the bioavailability [1] is reported as 28%, the microsomal CLint [2] is reported as 6 µL/min/mg and the IP (HCC4006) is reported as 250 nM. The microsomal CLint [3] was 6 µL/min/mg.

Compound `COc1ccc(C(=O)N2CCC(NC(=O)c3ccccc3Cl)c3ccc(Cl)cc32)cc1OC` (stereo not given) has a microsomal CLint [2] of 216 µL/min/mg, an IP (HCC4006) of 500 nM and a microsomal CLint [3] of 132 µL/min/mg.

Work on `COc1ccc(C(=O)N2CCC(Nc3ccc(Cl)cc3)c3ccc(Cl)cc32)cc1OC` (stereo not given) yielded an IP (HCC4006) of 12000 nM.

Compound `COc1ccc(C(=O)N2CC[C@@H](NC(=O)c3ccccc3Cl)[C@@H](c3ccccc3)C2)cc1OC` has a bioavailability [1] of under 1%, a microsomal CLint [2] of 245 µL/min/mg and an IP (HCC4006) of 14 nM. The microsomal CLint [3] was 21 µL/min/mg.

Compound `COc1cc(C(=O)N2CC[C@@H](NC(=O)c3ccccc3OC(F)(F)F)c3c2cnn3C(C)C)cnc1OC` has an IP (HCC4006) of over 30000 nM.

With `CCCCCCC(=O)CCCCCC/C=C/C[C@@H](O)[C@H](O)[C@@](N)(CO)C(=O)O` [MYRIOCIN] the Imax [4] was over 90%, the IC50 [4] was 7.8 nM and the IP (HCC4006) was 2.1 nM. The IC50 [5] was 0.13 nM and the IC50 [6] was 1.5 nM.

Compound `COc1cc(C(=O)N2CCC(NC(=O)c3ccccc3OC(F)(F)F)c3c2cnn3C(C)C)cnc1OC` (racemic) has a bioavailability [1] of 25%, an IP (HCC4006) of 23 nM and a microsomal CLint [3] of 15 µL/min/mg.

Work on `COc1ccc(C(=O)N2CC[C@H](NC(=O)c3ccccc3Cl)[C@H](c3ccccc3)C2)cc1OC` yielded an IP (HCC4006) of 3800 nM.

For `COc1ccc(C(=O)N2CC[C@H](NC(=O)c3ccccc3Cl)[C@@H](c3ccccc3)C2)cc1OC`, the IP (HCC4006) was over 30000 nM.

For `Cn1nc(C(F)(F)F)cc1C(=O)N[C@@H]1CCN(C(=O)c2cc(Cl)c3nccnc3c2)C[C@@H]1c1ccccc1`, the clearance [7] was 8.45 mL/min/kg, the bioavailability [1] was 56% and the inhibition in vivo at 10 mg/kg (Mus musculus [8]) was 40%. The Tmax [9] was 1.2 h, the Vd [10] was 0.75 L/kg and the Imax [4] was over 90%. It also gave an IC50 [4] of 11 nM, a microsomal CLint [2] of 60 µL/min/mg and an IP (HCC4006) of 11 nM. For the same compound, the solubility thermodynamic [11] was 8 µg/mL (≈ 14.7 µM), the IC50 [6] was 2.3 nM and the AUC [12] was 1110 ng·h/mL. It also gave a microsomal CLint [3] of under 1 µL/min/mg, a Cmax [13] of 282 ng/mL and an MRT [14] of 2.7 h. It also gave a Papp [15] of 20.3 ×10⁻⁶ cm/s.

For `COc1cc(C(=O)N2CC[C@H](NC(=O)c3ccccc3OC(F)(F)F)c3c2cnn3C(C)C)cnc1OC`, the clearance [7] was 15.9 mL/min/kg, the Activity (Mus musculus [16]) was “Non-Toxic” and the bioavailability [1] was 53%. For the same compound, the inhibition in vivo at 10 mg/kg (Mus musculus [8]) was 40%, the Tmax [9] was 0.5 h and the Vd [10] was 1.13 L/kg. The Imax [4] was over 90%, the IC50 [4] was 4.1 nM and the microsomal CLint [2] was 5 µL/min/mg. For the same compound, the IP (HCC4006) was 3.9 nM, the solubility thermodynamic [11] was 24 µg/mL (≈ 45 µM) and the IC50 [6] was 2.4 nM. It also gave an AUC [12] of 572 ng·h/mL, a microsomal CLint [3] of 6 µL/min/mg and a Cmax [13] of 309 ng/mL. For the same compound, the T/C [17] was 38%, the MRT [14] was 1.4 h and the Papp [15] was 16.7 ×10⁻⁶ cm/s. For the same compound, the T/C [18] was 52%.
